Screens as filed in PubChem.
SENP8 block-1: human SENP8 protease inhibitors, primary screen, biochemical, fluorescence, Nedd8 protein substrate, uHTS | Sentrin-specific protease 8 (Homo sapiens), Q96LD8 | recombinant SENP8 | inhibition, % at 20 µM | 360,000 compounds, 0.64% hits | AID 602440, 2012; in the data active means inhibition mostly above about 40%, no sharp cut-off; inactive means mostly below about 27%
SENP7 inh: SENP7 protease inhibitors, primary screen, biochemical, luminescence, uHTS. AID 434973, 2010. Sentrin-specific protease 7 (Homo sapiens), Q9BQF6. 330,000 compounds, 1.5% hits. inhibition, % at 5 µM. recombinant SENP7, Z-RLRGG-aminoluciferin luminescence, 40 min;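 active means inhibition above about 50% at the single test dose, limit read from the data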;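 further: plate controls were DMSO with enzyme for no effect and no enzyme buffer wells for full effect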
SENP1 inh: human SENP1 catalytic domain inhibitors, primary screen, biochemical, FRET, uHTS. 360,000 compounds, 0.21% hits. inhibition, % at 10 µM. AID 624204, 2012. recombinant SENP1 catalytic domain, CyPet-SUMO1-YPet FRET cleavage. Sentrin-specific protease 1 (Homo sapiens), Q9P0U3;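 active means inhibition at least 30% at 10 µM, raw YFP signal under a set limit, fluorescence ratio 0.5 to 1.5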;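 further: 0% = enzyme with DMSO and 100% = no enzyme wells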
Target sequence (Q9P0U3 419-644 limits assumed): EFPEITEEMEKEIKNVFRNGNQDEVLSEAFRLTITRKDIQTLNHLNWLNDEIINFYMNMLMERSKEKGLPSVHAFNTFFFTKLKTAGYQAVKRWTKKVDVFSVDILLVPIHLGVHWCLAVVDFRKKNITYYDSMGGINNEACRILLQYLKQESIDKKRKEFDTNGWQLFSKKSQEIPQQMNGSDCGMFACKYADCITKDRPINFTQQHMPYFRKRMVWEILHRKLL
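Test system: human SENP1 catalytic domain; medium: Tris pH 8 buffer plus EDTA, NaCl, BME, BSA, NP40, catalase; incubation: 50 min reaction at room temperature; technique: FRET, CFP and YFP emission; controls: no-enzyme low control and enzyme-plus-DMSO high control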
Platelet DG rel: inhibitors of platelet dense granule secretion, primary screen, cell-based, MLPCN, human platelets | human platelet-rich plasma, SFLLRN dense granule ATP release, luminescence | inhibition, %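 (compounds screened at 7.5 µM in platelet-rich plasma)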 | 300,000 compounds, 0.22% hits;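 active means mean replicate score, as percent of positive control, at or above 50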
SENP6 inh: SENP6 protease inhibitors, primary screen, biochemical, luminescence, uHTS; Sentrin-specific protease 6 (Homo sapiens), Q9GZR1; Recombinant SENP6 catalytic domain, aminoluciferin luminescence; inhibition, % at 10 µM; 330,000 compounds, 1.8% hits; AID 2599, 2010;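 active means inhibition above about 50% at the single tested dose, limit read from the data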;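 further: plate controls were DMSO wells with enzyme for no effect and DMSO wells lacking enzyme for full effect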
SENP8 block-2: SENP8 protease inhibitors, primary screen, biochemical, luminescence. purified SENP8, Z-RLRGG-aminoluciferin cleavage. inhibition, % at 10 µM. AID 2540, 2010. 330,000 compounds, 1.2% hits; in the data active means inhibition above about 50%
SENP8 confirm: SENP8 protease inhibitors, retest, confirmation, biochemical, luminescence, single concentration; shares compounds with SENP7 inh; Recombinant SENP8, Z-RLRGG-aminoluciferin luminescence, 60 min; inhibition, % at 12.5 µM; 6,200 compounds, 40% hits;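 active means mean inhibition across replicates above about 50%, limit read from the data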
SENP6 confirm: SENP6 protease inhibitors, confirmation, biochemical, luminescence, single concentration. shares compounds with SENP7 inh. recombinant SENP6, Z-RLRGG-aminoluciferin luminescence. inhibition, % at 12.5 µM. 6,200 compounds, 58% hits. AID 488915, 2010
SENP7 confirm: SENP7 protease inhibitors, retest, confirmation, biochemical, luminescence, single concentration; recombinant SENP7, Z-RLRGG-aminoluciferin luminescence, 40 min; shares compounds with SENP7 inh; 6,200 compounds, 69% hits; inhibition, % at 12.5 µM
Casp3 select: caspase-3 protease inhibitors, confirmation, selectivity assay for SENP inhibitor project, biochemical, single concentration. shares compounds with SENP7 inh. purified caspase-3, Z-DEVD-aminoluciferin luminescence, 60 min. inhibition, % at 12.5 µM. 6,200 compounds, 60% hits. AID 488918, 2010;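 active means mean inhibition above about 50%, limit read from the data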;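 further: plate controls were enzyme with DMSO for no effect and wells without caspase-3 for full effect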
Target sequence (P42574 28-227 limits assumed): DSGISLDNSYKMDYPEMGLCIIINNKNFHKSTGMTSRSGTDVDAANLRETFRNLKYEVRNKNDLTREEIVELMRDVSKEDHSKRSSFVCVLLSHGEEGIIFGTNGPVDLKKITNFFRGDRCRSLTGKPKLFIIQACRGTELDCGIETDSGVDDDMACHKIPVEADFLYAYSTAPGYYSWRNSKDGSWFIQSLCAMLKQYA
Luc interf: luminescence interference (SENP counter-screen); shares compounds with SENP7 inh; Pre-incubated SENP8/Z-RLRGG-aminoluciferin, luciferase luminescence interference; inhibition, % at 12.5 µM; 6,200 compounds, 39% hits; AID 488919;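 active means mean inhibition above about 50% when retested at one dose, limit read from the data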;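 further: plate controls were DMSO wells with completed reaction for no effect and substrate without enzyme for full effect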
* hit, by the source's call; x = no result shown. In the library only some 2.6% were active in any assay of this set; here they are far more common.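 How the source made its calls, unless noted: active means mean inhibition above about 50% in the one-dose retest (limit read from the data); inactive means the rest.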

SMILES | SENP8 block-1 | SENP7 inh | SENP1 inh | Platelet DG rel | SENP6 inh | SENP8 block-2 | SENP8 confirm | SENP6 confirm | SENP7 confirm | Casp3 select | Luc interf
CC(C)c1ccc(NC2CCCN(C(=O)c3cscn3)C2)cc1 (stereo not given) | 9 | -7 | 0 | -8 | 10 | 0 | x | x | x | x | x
O=C(Nc1ccc(CN2CCCCC2)cc1)Nc1ccccc1Cl | 18 | 9 | 1 | -8 | 2 | -9 | x | x | x | x | x
Cc1ccc(NC(=O)c2ccc3c(c2)OCO3)cc1Cl | 12 | 63* | 0 | 1 | 69* | 40 | 14 | 50* | 88* | 49 | 10
COc1cccc(/C=C2\SC(=S)N(C(Cc3ccccc3)C(=O)O)C2=O)c1 (stereo not given) | 8 | -2 | 0 | 0 | 6 | 3 | x | x | x | x | x
COc1ccccc1Nc1nc(C)c(C(=O)Nc2ccccc2)s1 | -413 | 11 | 0 | -55 | 1 | -4 | x | x | x | x | x
CCCCCC(=O)N/N=C/c1ccc([N+](=O)[O-])o1 | 28 | 0 | -7 | 3 | 3 | 4 | x | x | x | x | x
c1ccc(-c2ncc(-c3ccn[nH]3)s2)cc1 | -387 | 91* | -2 | 13 | 91* | 83* | 84* | 85* | 98* | 87* | 59*
Cc1cc(Cl)c(O)c(-n2nc3ccccc3n2)c1 | 15 | 71* | 3 | 6 | 27 | 20 | 1 | 12 | 44 | 37 | 4
Cc1noc(C)c1C(=O)Nc1ccc(S(=O)(=O)N2CCC(C)CC2)cc1 | -5 | -8 | -2 | x | -16 | -10 | x | x | x | x | x
Cc1occc1-c1nnc(SCC(=O)NCc2ccc3c(c2)OCO3)n1CC(C)C | 15 | 1 | 0 | -1 | 2 | -3 | x | x | x | x | x
Cn1c(=N)n(CC(=O)c2ccc(F)cc2)c2ccccc21 | 22 | 20 | 4 | x | 62* | 46 | 34 | 25 | 25 | 38 | 62*
CCC(C)COC(=O)c1ccc(C(=O)O)cc1 (stereo not given) | 26 | 2 | 1 | -2 | 62* | 26 | 42 | 45 | 81* | 86* | 70*
Oc1ccccc1/C=N/Nc1cccc2cccnc12 | -61 | 88* | -67 | 9 | 92* | 87* | 92* | 96* | 101* | 80* | 43
CCNc1nc(NC(C)(C)C)nc(N2CCCC2)n1 | 28 | 6 | 2 | 3 | -29 | 0 | x | x | x | x | x
O=C(NC1CC1)c1ccc(-c2nc3ccccc3s2)s1 | -222 | 98* | 0 | 27 | 91* | 88* | 81* | 95* | 102* | 96* | 37
COc1cccc(/C=N/Nc2ccc([N+](=O)[O-])cc2)c1O | -69 | 78* | -23 | 4 | 70* | 61* | 20 | 67* | 98* | 50* | 5
